Results on four compounds are retold here after ChEMBL document CHEMBL1145814, “Antiretroviral activity of semisynthetic derivatives of glycopeptide antibiotics” (J Med Chem, 2003).

The species named for experiment [1] is Mus musculus. Kind of experiment: Minimal inhibitory concentration required to cause a microscopic detectable alteration of C3H/3T3 embryo murine fibroblast cell morphology. The format is functional. A digest of the protocol: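 Uninfected C3H/3T3 murine embryo fibroblast cultures were exposed to test compound and checked microscopically for changes in cell morphology. The MIC is the concentration causing a microscopically detectable alteration of morphology.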

Experiment [2] relates to CCRF-CEM. Briefly: Inhibitory concentration against proliferation of human T-lymphocytic (CEM) cells. The format is functional, cell-based. Particulars: Homo sapiens, CCRF-CEM. The gist of the method: (§1)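 (5–7.5) × 10^4 cells per well were incubated with test compound at 37 °C in a humidified CO2 atmosphere. L1210 murine leukemia cells grew for 48 h, and CEM and Molt4/clone 8 human lymphocytes grew for 72 h. Cells were then counted with a Coulter counter. IC50 is the concentration inhibiting proliferation by 50%.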

Experiment [3] relates to Human immunodeficiency virus 2. Kind of experiment: Concentration required to protect human T-lymphocytic cells against the cytopathogenicity of HIV-2. The format is functional, organism-based. Particulars: Human immunodeficiency virus 2. (In general: Protection from cytopathic effect is a common read-out in antiviral testing.)
The test system of experiment [4] is Human immunodeficiency virus 1. Briefly: Effective concentration of compound required to protect human T-lymphocytic cells against the cytopathogenicity of HIV-1. The format is functional, organism-based. Particulars: Human immunodeficiency virus 1.
Experiment [5] relates to L1210. Briefly: Inhibitory concentration of compound against proliferation of murine lukemia cells L1210 was determined. As to conditions: Mus musculus. The format is functional, cell-based. The gist of the method: as §1
The test system of experiment [6] is MOLT-4. Briefly: Inhibitory concentration of compound against proliferation of human T-lymphocytic cells MOLT-4/C8 was determined. The experiment is classed as functional, cell-based. A digest of the protocol: as §1
The species named for experiment [7] is Mus musculus. Briefly: Effective concentration of compound required to protect C3H/3T3 embryo murine fibroblasts against the MSV induced transformation. The experiment is classed as functional, organism-based. As to conditions: Mus musculus, C3H/3T3. A digest of the protocol: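 Monolayer murine embryo fibroblast C3H/3T3 cultures were infected with Moloney murine sarcoma virus at 75 focus-forming units and cultured with test compound. Transformation was examined microscopically on day 6 postinfection. EC50 is the concentration protecting cells against MSV-induced transformation by 50%.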

pEC50, pIC50: −log10 of the molar value. Converted amounts (≈) assume the structure as drawn.

For orientation: pIC50 means −log10 of the IC50, conventionally taken in molar units. High values mean a low IC50, low ones a high IC50. As usually defined, the pEC50 is the EC50 on a negative log10 scale, so that one unit is a factor of ten. Low readings indicate a high EC50, high ones a low EC50.

Consider `CNC1C(=O)NC2Cc3ccc(cc3)Oc3cc4cc(c3OC3OC(C(=O)O)C(O)C(O)C3N)Oc3ccc(cc3Cl)C(O)C3NC(=O)C(NC(=O)C4NC(=O)C(NC2=O)c2cc(cc(O)c2Cl)Oc2cc1ccc2O)c1ccc(O)c(c1)-c1c(O)cc(O)cc1[C@H](C(=O)O)NC3=O` (stereo partly drawn), for which the MIC in experiment [1] is greater than 100 µM. In addition, the negative logarithm of the IC50 (pIC50) in experiment [2], in experiment [5] and in experiment [6] was less than 3.30 in each case. Further, the pEC50 in experiment [3] is less than 3.60; in experiment [4], 3.94; in experiment [7], less than 4.00.
As to `CNC(=O)[C@@H]1NC(=O)C2NC(=O)C(NC(=O)C3NC(=O)C4NC(=O)C(NC(=O)C(N)c5ccc(O)c(c5)Oc5cc(O)cc4c5)C(O)c4ccc(c(Cl)c4)Oc4cc3cc(c4O[C@@H]3O[C@@H](CO)[C@@H](O)[C@H](O)[C@@H]3NC(=O)CCCCCCC(C)C)Oc3ccc(cc3Cl)C2O[C@@H]2O[C@@H](CO)[C@@H](O)[C@H](O)[C@@H]2NC(C)=O)c2ccc(O)c(c2)-c2c(O[C@H]3O[C@H](CO)[C@@H](O)[C@@H](O)[C@@H]3O)cc(O)cc21` (stereo partly drawn), in experiment [1], the MIC was greater than 100 µM. Besides, the negative logarithm of the IC50 (pIC50) in experiment [2], in experiment [5] and in experiment [6] was less than 3.30 in each case. For the same compound, the pEC50 in experiment [3] is 3.72; in experiment [4], 4.10; in experiment [7], 4.12.
Consider `O=C1NC2C(=O)NC3C(=O)NC4C(=O)NC(C(=O)N[C@@H](C(=O)O)c5cc(O)cc(O)c5-c5cc4ccc5O)C(O)c4ccc(c(Cl)c4)Oc4cc3cc(c4O)Oc3ccc(cc3Cl)CC1NC(=O)C(NC(=O)C13CC4CC(CC(C4)C1)C3)c1ccc(O)c(c1)Oc1cc(O)cc2c1` (stereo partly drawn), for which the MIC in experiment [1] amounted to 100 µM (≈ 136 µg/mL). In addition, the values for the pIC50 in experiment [2], in experiment [5] and in experiment [6] were 4.08, 4.48 and 4.41, respectively. Also, the negative-log EC50 (pEC50) was 5.40 in experiment [3], 5.00 in experiment [4] and 4.96 in experiment [7].
In the case of `CN[C@H](CC(C)C)C(=O)N[C@H]1C(=O)N[C@@H](CC(N)=O)C(=O)N[C@H]2C(=O)N[C@H]3C(=O)N[C@H](C(=O)N[C@H](C(=O)O)c4cc(O)cc(O)c4-c4cc3ccc4O)[C@H](O)c3ccc(c(Cl)c3)Oc3cc2cc(c3O[C@@H]2O[C@H](CO)[C@@H](O)[C@H](O)[C@H]2O[C@H]2C[C@](C)(N)[C@H](O)[C@H](C)O2)Oc2ccc(cc2Cl)[C@H]1O` [VANCOMYCIN], the MIC in experiment [1] was greater than 100 µM. Further, the pIC50 in experiment [2], in experiment [5] and in experiment [6] was less than 3.30 in each case. Also, the negative-log EC50 (pEC50) in experiment [3] was less than 3.60; in experiment [4], less than 3.60; in experiment [7] it was less than 4.00.
